Results: article PMC6720533 (Biomolecules & Therapeutics, 2019)

How the values were obtained:
Jurkat cells = experiment: WST-1 metabolic activity assay; type: cell-based; conditions: Homo sapiens, 72 h, read-out: metabolic activity
Summary of the method: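 Test compound came from a 10 mM DMSO stock. Cells were seeded at 5×10^4/well in triplicate with 5 or 10 μM final compound; controls got matched DMSO. After 72 h at 37°C, 5% CO2, WST-1 was added for a further 3 h. Absorbance was read at 450 nm (reference 620 nm), and metabolic activity given as % of DMSO control.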

RS4;11 cells = experiment: Proliferation, viable cell count by trypan blue exclusion; type: cell-based, human
Summary of the method: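 Human B-ALL (SEM, RS4;11) and T-ALL (Jurkat, CEM) lines were grown with 10% heat-inactivated FBS and penicillin/streptomycin at 37°C, 5% CO2. Cells took test compound at 0.1–5.0 μM (methods: 0.5–5.0 μM) or DMSO for up to 72 h. Viable cells were counted by trypan blue exclusion and expressed relative to control (100%). IC50 came from three separate experiments, each in triplicate.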

SEM cells = experiment: Apoptosis, Annexin V FITC / propidium iodide flow cytometry; type: cell-based, human; conditions: 5 μM, 72 h, DMSO 7.4%
CEM cells = experiment: as above; type: cell-based, human; conditions: 5 μM, 72 h, DMSO 7.3%
cleaved caspase 3 = experiment: Western blot, SEM cells; type: cell-based, human; conditions: 2.5 μM and 5.0 μM, 48 h
Summary of the method: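 SEM and RS4;11 cells were exposed to 2.5 or 5.0 μM test compound, or DMSO, for 48 h. Lysates of 1–5×10^6 cells were made in RIPA buffer with sonication. Cleaved caspase 3 was detected by western blot on PVDF with near-infrared imaging, using GAPDH as loading control.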

p-p38 = experiment: Western blot, SEM cells; type: cell-based, human; conditions: 2.5 μM or 5.0 μM, 48 h
Summary of the method: (§1)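 SEM or RS4;11 cells took DMSO, 2.5 or 5.0 μM test compound for 48 h. Cells (1–5×10^6) were lysed in RIPA buffer with sonication, run on SDS gels, blotted to PVDF and imaged by near-infrared fluorescence. Bands were normalised to GAPDH, and the phospho/total protein ratio was set relative to DMSO control (=1).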

pSTAT3 = experiment: Western blot, SEM cells; type: cell-based, human; conditions: 2.5 μM or 5.0 μM, 48 h
Summary of the method: as §1

pERK = experiment: Western blot, RS4; type: cell-based, human; conditions: RS4;11, 2.5 μM or 5.0 μM, 48 h
Summary of the method: as §1

Aurora-A = Aurora-A (Homo sapiens, UniProt O14965); experiment: Kinase activity screening; type: biochemical; conditions: FX-9 at 2.5 μM, ATP at Km (15 μM)
Summary of the method: (§2)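 Radiometric substrate-phosphorylation screen covering a panel of 58 human kinases run by a contract service. […] Activity is given as a percentage of mean activity in positive control samples (100%). Values <30% were scored strong hits, 30–70% partial hits and >70% no hit.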

CaMKI = CaMKI (Homo sapiens, UniProt Q14012); experiment: Kinase activity screening; type: biochemical; conditions: FX-9 at 2.5 μM, ATP at Km (200 μM)
Summary of the method: as §2

CDK9/cyclin T1 = CDK9/cyclin T1 (Homo sapiens, UniProt P50750); experiment: Kinase activity screening; type: biochemical; conditions: FX-9 at 2.5 μM, ATP at Km (45 μM)
Summary of the method: as §2

CHK1 = CHK1 (Homo sapiens, UniProt O14757); experiment: Kinase activity screening; type: biochemical; conditions: FX-9 at 2.5 μM, ATP at Km (90 μM)
Summary of the method: as §2

CK1γ1 = CK1γ1 (Homo sapiens, UniProt Q9HCP0); experiment: Kinase activity screening; type: biochemical; conditions: FX-9 at 2.5 μM, ATP at Km (15 μM)
Summary of the method: as §2

DRAK1 = DRAK1 (Homo sapiens, UniProt Q9UEE5); experiment: Kinase activity screening; type: biochemical; conditions: FX-9 at 2.5 μM, ATP at Km (10 μM)
Summary of the method: as §2

eEF-2K = eEF-2K (Homo sapiens, UniProt O00418); experiment: Kinase activity screening; type: biochemical; conditions: FX-9 at 2.5 μM, ATP at Km (15 μM)
Summary of the method: (§3)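 Radiometric kinase-panel screen of 58 human kinases, measuring substrate phosphorylation. […] Activity is given as % of the mean positive-control kinase activity (100%). Below 30% counts as a strong hit, 30–70% as a partial hit, and above 70% as no hit.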

EphB4 = EphB4 (Homo sapiens, UniProt P54760); experiment: Kinase activity screening; type: biochemical; conditions: FX-9 at 2.5 μM, ATP at Km (10 μM)
Summary of the method: as §2

GSK3β = GSK3β (Homo sapiens, UniProt P49841); experiment: Kinase activity screening; type: biochemical; conditions: FX-9 at 2.5 μM, ATP at Km (15 μM)
Summary of the method: as §2

LOK = LOK (Homo sapiens, UniProt O94804); experiment: Kinase activity screening; type: biochemical; conditions: FX-9 at 2.5 μM, ATP at Km (120 μM)
Summary of the method: as §2

Mnk2 = Mnk2 (Homo sapiens, UniProt Q9HBH9); experiment: Kinase activity screening; type: biochemical; conditions: FX-9 at 2.5 μM, ATP at Km (120 μM)
Summary of the method: as §2

p70S6K = p70S6K (Homo sapiens, UniProt P23443); experiment: Kinase activity screening; type: biochemical; conditions: FX-9 at 2.5 μM, ATP at Km (15 μM)
Summary of the method: as §3

PAK2 = PAK2 (Homo sapiens, UniProt Q13177); experiment: Kinase activity screening; type: biochemical; conditions: FX-9 at 2.5 μM, ATP at Km (90 μM)
Summary of the method: as §2

Pim-1 = Pim-1 (Homo sapiens, UniProt P11309); experiment: Kinase activity screening; type: biochemical; conditions: FX-9 at 2.5 μM, ATP at Km (90 μM)
Summary of the method: as §3

PKCθ = PKCθ (Homo sapiens, UniProt Q04759); experiment: Kinase activity screening; type: biochemical; conditions: FX-9 at 2.5 μM, ATP at Km (15 μM)
Summary of the method: as §3

PKG1α = PKG1α (Homo sapiens, UniProt Q13976); experiment: Kinase activity screening; type: biochemical; conditions: FX-9 at 2.5 μM, ATP at Km (90 μM)
Summary of the method: as §3

SAPK2a = SAPK2a (Homo sapiens, UniProt Q16539); experiment: Kinase activity screening; type: biochemical; conditions: FX-9 at 2.5 μM, ATP at Km (90 μM)
Summary of the method: as §3

SRPK1 = SRPK1 (Homo sapiens, UniProt Q96SB4); experiment: Kinase activity screening; type: biochemical; conditions: FX-9 at 2.5 μM, ATP at Km (10 μM)
Summary of the method: as §3

TAK1 = TAK1 (Homo sapiens, UniProt O43318); experiment: Kinase activity screening; type: biochemical; conditions: FX-9 at 2.5 μM, ATP at Km (45 μM)
Summary of the method: as §3

PI3 Kinase (p110b/p85a) = PI3 Kinase (p110b/p85a) (Homo sapiens, UniProt P42338); experiment: Kinase activity screening; type: biochemical; conditions: FX-9 at 2.5 μM, ATP at Km (200 μM)
Summary of the method: as §2

PI3 Kinase (p120g) = PI3 Kinase (p120g) (Homo sapiens, UniProt P48736); experiment: Kinase activity screening; type: biochemical; conditions: FX-9 at 2.5 μM, ATP at Km (100 μM)
Summary of the method: as §2

Chain of CHK1 (O14757 whole entry): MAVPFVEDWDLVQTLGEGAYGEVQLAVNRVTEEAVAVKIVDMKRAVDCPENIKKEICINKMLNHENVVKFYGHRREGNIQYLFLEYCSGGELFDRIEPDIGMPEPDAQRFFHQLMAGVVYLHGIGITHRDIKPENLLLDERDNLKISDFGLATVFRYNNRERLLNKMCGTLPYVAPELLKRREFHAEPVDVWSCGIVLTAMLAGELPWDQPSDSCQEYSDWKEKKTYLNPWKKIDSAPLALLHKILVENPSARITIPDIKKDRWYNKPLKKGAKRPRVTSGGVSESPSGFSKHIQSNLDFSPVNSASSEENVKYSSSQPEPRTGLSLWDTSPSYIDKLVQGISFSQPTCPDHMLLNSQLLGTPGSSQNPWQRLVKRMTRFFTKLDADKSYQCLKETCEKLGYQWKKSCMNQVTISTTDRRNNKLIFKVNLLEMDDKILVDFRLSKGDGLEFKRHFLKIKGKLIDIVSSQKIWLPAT
Chain of TAK1 (O43318 1-303 limits assumed): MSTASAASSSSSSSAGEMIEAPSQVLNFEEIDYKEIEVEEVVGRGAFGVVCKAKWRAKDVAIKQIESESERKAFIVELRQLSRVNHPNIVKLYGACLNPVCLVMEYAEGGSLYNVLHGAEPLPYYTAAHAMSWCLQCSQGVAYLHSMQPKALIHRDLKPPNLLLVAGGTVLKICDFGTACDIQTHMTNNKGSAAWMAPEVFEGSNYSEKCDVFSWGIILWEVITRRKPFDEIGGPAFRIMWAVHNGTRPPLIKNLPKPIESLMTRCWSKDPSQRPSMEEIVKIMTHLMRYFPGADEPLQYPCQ
Chain of EphB4 (P54760 16-987): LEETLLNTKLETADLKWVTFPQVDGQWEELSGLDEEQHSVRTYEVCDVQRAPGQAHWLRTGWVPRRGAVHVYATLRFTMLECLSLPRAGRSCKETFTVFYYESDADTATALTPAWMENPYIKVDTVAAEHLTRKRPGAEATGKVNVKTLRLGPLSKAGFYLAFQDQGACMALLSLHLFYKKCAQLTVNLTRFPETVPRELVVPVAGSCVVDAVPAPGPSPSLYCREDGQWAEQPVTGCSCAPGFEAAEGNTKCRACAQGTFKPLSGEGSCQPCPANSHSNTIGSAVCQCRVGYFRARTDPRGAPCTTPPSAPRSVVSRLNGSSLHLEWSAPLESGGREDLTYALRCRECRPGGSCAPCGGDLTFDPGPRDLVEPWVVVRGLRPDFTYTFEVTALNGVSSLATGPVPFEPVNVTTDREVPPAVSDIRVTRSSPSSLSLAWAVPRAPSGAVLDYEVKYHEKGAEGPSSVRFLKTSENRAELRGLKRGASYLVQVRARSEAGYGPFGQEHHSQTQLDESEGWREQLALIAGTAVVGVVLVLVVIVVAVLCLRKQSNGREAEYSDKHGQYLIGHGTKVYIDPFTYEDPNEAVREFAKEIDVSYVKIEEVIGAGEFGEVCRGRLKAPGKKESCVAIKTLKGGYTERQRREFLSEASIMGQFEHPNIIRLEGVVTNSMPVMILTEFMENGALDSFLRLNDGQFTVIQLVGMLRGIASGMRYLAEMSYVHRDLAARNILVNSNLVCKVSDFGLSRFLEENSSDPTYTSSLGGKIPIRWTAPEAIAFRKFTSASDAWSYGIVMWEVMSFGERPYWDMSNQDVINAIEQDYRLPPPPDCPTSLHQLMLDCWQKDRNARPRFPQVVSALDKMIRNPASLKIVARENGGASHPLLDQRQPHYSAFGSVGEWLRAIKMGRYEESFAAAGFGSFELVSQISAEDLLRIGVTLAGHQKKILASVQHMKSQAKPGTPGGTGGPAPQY
Chain of PI3 Kinase (p120g) (P48736 whole entry): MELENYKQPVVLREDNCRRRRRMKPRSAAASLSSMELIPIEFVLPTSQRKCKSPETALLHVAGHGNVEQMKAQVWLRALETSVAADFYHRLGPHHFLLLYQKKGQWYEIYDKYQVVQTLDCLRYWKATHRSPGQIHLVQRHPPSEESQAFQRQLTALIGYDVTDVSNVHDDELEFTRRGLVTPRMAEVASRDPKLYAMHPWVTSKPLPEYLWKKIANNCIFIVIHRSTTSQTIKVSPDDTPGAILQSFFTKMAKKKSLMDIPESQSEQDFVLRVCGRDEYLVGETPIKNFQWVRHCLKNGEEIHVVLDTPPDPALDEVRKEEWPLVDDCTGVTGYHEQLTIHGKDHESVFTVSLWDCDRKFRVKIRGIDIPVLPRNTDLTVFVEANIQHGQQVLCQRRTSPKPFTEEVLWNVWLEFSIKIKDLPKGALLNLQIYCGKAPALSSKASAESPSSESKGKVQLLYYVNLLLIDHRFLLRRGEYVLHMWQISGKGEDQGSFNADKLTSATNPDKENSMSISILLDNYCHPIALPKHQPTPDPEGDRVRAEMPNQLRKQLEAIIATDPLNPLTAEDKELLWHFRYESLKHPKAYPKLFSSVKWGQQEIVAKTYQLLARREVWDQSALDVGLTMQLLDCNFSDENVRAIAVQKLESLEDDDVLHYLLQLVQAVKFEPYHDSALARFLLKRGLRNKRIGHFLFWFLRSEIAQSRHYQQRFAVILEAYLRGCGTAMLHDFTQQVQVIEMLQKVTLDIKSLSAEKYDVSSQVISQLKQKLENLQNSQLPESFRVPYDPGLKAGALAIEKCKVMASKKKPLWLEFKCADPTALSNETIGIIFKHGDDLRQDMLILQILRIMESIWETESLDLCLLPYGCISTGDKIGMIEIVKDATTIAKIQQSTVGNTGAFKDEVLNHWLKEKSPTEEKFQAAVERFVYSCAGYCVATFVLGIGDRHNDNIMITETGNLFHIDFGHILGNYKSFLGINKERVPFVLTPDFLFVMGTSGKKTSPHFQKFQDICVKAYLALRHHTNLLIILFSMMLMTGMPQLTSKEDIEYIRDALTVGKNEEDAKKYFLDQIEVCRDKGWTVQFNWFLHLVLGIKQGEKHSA
Chain of PKG1α (Q13976 whole entry): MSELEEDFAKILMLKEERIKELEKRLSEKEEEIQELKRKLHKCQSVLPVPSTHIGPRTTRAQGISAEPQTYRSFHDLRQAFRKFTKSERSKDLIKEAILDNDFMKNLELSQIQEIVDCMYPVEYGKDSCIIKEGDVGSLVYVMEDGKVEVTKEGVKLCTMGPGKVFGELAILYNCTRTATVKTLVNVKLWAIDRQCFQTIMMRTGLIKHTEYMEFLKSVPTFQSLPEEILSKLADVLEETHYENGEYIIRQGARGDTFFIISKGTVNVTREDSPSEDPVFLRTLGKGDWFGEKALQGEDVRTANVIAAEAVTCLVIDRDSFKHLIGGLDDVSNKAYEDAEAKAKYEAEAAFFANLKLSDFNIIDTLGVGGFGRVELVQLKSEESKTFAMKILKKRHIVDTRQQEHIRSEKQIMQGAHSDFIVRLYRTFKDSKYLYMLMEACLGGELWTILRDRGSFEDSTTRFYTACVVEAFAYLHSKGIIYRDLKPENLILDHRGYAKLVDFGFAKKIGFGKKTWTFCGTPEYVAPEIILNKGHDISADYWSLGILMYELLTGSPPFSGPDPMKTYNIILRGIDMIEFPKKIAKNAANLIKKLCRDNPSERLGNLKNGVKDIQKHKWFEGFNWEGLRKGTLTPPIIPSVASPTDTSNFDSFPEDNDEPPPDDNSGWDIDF
Chain of CaMKI (Q14012 whole entry): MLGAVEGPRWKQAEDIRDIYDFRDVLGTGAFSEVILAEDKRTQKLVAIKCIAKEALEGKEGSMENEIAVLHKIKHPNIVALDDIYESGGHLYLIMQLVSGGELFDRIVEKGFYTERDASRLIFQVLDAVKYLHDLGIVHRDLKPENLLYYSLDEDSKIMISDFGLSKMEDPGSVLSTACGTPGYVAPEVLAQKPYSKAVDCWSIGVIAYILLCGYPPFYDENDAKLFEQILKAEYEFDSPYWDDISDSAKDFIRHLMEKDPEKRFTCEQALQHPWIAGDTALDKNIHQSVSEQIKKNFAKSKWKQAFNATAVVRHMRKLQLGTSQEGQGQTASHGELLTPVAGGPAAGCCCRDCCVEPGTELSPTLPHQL
Chain of DRAK1 (Q9UEE5 whole entry): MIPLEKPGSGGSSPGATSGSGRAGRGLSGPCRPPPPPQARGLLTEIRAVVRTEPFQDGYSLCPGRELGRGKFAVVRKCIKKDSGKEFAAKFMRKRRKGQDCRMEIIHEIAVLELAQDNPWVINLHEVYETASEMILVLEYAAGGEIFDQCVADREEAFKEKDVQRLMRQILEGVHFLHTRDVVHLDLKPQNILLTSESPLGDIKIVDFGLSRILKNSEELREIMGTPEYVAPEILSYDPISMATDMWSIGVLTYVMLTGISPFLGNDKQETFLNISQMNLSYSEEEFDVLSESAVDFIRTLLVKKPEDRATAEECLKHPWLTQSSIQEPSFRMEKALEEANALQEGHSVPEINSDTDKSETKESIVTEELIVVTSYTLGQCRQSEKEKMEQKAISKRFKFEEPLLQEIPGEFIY
Chain of PAK2 (Q13177 whole entry): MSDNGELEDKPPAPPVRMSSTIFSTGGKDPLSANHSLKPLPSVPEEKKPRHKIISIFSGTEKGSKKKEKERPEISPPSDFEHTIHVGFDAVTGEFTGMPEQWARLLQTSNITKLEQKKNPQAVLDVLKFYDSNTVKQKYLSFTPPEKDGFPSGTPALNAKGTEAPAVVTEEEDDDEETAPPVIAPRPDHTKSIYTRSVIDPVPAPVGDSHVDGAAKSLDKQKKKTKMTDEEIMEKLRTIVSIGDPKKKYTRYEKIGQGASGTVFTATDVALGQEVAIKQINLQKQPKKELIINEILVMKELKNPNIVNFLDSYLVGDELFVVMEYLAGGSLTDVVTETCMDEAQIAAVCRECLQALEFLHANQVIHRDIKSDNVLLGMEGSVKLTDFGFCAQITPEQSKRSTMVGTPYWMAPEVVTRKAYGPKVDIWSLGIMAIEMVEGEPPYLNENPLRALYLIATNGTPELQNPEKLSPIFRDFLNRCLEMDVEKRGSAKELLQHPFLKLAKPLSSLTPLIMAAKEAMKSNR

IC50 (RS4;11 cells; Homo sapiens, RS4-11, 72 h, read-out: IC50 based on proliferation): 540 ± 20 nM
Kinase activity (% control) (Aurora-A): 92 % control
Kinase activity (% control) (CaMKI): 100 % control
Kinase activity (% control) (CDK9/cyclin T1): 86 % control
Kinase activity (% control) (CHK1): 94 % control
Kinase activity (% control) (CK1γ1): 98 % control
Kinase activity (% control) (DRAK1): 81 % control
Kinase activity (% control) (eEF-2K): 86 % control
Kinase activity (% control) (EphB4): 83 % control
Kinase activity (% control) (GSK3β): 88 % control
Kinase activity (% control) (LOK): 101 % control
Kinase activity (% control) (Mnk2): 90 % control
Kinase activity (% control) (p70S6K): 85 % control
Kinase activity (% control) (PAK2): 88 % control
Kinase activity (% control) (Pim-1): 99 % control
Kinase activity (% control) (PKCθ): 96 % control
Kinase activity (% control) (PKG1α): 98 % control
Kinase activity (% control) (SAPK2a): 98 % control
Kinase activity (% control) (SRPK1): 94 % control
Kinase activity (% control) (TAK1): 87 % control
Kinase activity (% control) (PI3 Kinase (p110b/p85a)): 97 % control
Kinase activity (% control) (PI3 Kinase (p120g)): 98 % control
SMILES: Cc1ccc(-c2cc3ccccc3c(N)n2)cc1 [FX-9, 3-(p-Tolyl)isoquinolin-1-amine]
viability at 5 µM (Jurkat cells): 10.4%
viability at 10 µM (Jurkat cells): 13.6%
Proliferation compared to control cells (=100%) (RS4;11 cells; RS4;11, 0.5 μM, 72 h): 60.0%
Apoptosis (total of early apoptotic and late apoptotic and necrotic cells) (SEM cells): 75.9%
Apoptosis (total of early apoptotic and late apoptotic and necrotic cells) (CEM cells): 90.4%
cleaved caspase 3 protein (western blot) (cleaved caspase 3): increased amount of cleaved caspase 3
p-p38 level (western blot) (p-p38): reduced
pSTAT3 level (western blot) (pSTAT3): reduced
pERK level (western blot) (pERK): dose dependent increase
